Calls of active or inactive are those of the source. The rule behind the calls is not given here.
What was measured:
[1] = system: KM12; test: Cytotoxicity against human KM12 cells after 2 days by XTT assay; format: functional, cell-based; conditions: KM12, 48 h
In short: (§1)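 Test samples were supplied as DMSO solutions and applied to human colon tumour KM12 and COLO205 cells in a two-day in vitro XTT-based antiproliferative assay. Activity was expressed as IC50 (μM).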

[2] = system: KM12; test: Growth inhibition of human KM12 cells after 2 days by XTT assay; format: functional, cell-based; conditions: KM12, 48 h; in short: as §1
[3] = target: Endothelial PAS domain-containing protein 1 (Homo sapiens) (UniProt Q99814); test: Inhibition of HIF-2alpha expressed in 786O cells assessed as inhibition of VEGF expression by luciferase reporter gene assay; format: cell-based
Sequence of Endothelial PAS domain-containing protein 1 (Homo sapiens) (Q99814 whole entry, the tested form may be a part): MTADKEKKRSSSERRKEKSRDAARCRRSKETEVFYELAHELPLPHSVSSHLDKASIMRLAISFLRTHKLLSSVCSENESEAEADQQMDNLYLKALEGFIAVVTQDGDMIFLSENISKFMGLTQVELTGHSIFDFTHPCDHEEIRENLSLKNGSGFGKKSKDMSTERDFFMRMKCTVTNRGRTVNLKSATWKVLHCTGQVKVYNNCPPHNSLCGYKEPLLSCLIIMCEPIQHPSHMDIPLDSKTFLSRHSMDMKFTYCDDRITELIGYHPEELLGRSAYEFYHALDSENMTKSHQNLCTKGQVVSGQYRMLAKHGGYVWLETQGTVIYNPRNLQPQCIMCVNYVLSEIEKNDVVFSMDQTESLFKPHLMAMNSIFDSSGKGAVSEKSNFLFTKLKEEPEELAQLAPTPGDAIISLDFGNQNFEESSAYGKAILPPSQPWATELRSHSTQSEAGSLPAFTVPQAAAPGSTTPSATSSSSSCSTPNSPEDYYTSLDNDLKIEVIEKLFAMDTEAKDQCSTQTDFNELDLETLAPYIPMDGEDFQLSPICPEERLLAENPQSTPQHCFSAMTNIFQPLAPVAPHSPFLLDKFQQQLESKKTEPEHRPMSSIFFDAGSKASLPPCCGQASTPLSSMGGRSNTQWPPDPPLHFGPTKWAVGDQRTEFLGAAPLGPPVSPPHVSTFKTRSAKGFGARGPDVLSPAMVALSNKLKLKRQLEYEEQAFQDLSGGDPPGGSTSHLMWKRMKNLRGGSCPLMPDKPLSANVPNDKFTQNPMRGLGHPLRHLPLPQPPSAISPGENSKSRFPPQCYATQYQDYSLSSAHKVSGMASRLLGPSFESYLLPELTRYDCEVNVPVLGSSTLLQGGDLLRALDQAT

[4] = system: COLO 205; test: Growth inhibition of human COLO205 cells after 2 days by XTT assay; format: functional, cell-based; conditions: COLO 205, 48 h; in short: as §1
[5] = system: COLO 205; test: Cytotoxicity against human COLO205 cells after 2 days by XTT assay; format: functional, cell-based; conditions: COLO 205, 48 h; in short: as §1

inhibition [3]	IC50 [4] [µM]	Compound	IC50 [1] [µM]	IC50 [2] [µM]	IC50 [5] [µM]
inactive	20	C=C1[C@@H](OC(C)=O)C[C@H]2[C@@](C)(CC[C@H]3C(C)(C)CCC[C@]23C)[C@@H]1C[C@H](O)[C@H](CCOC(C)=O)C(C)=O [FLABELLIFERIN A]	15	15	20
inactive	20	CC(=O)O[C@H]1C[C@H]2[C@@](C)(CC[C@H]3C(C)(C)CCC[C@]23C)[C@@H]2C[C@H](O)C(C(C)=O)=C[C@@]12C [FLABELLIFERIN B]	18	18	20

Source: ChEMBL document CHEMBL2086315, “Flabelliferins A and B, sesterterpenoids from the South Pacific sponge Carteriospongia flabellifera” (J Nat Prod, 2012)
